Source: ChEMBL document CHEMBL5303300, “EUbOPEN Chemogenomics Library - Multiplex” (2023)
“And” between values parts separate entries of the source, which are not always exact repeats. Equal values may be shown once.

What was measured:
Fibroblast = test: Multiplex assay against human fibroblast; type: toxicity, cell-based; details: number of replicates 2
Summary of the method: (§1)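 Values for tubulin, mitochondrial-mass and membrane-permeability phenotypes are per cents of cells with healthy nuclei. These cells were identified by CellPathfinder machine-learning gating of live cells that had been stained at seeding with Hoechst33342, BioTracker Green Microtubule Cytoskeleton Dye, MitoTracker Red and Annexin V Alexa Fluor 680 and imaged on a CQ1 microscope at 37°C and 5% CO2 after compound addition. The gating first set Hoechst high-intensity objects apart from normal cells, then split normal cells into healthy, pyknosed or fragmented nuclei, and pyknosed cells into mitotic or apoptotic.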

HEK-293T = test: Multiplex assay against HEK293T; type: toxicity, cell-based; details: human, number of replicates 2; summary of the method: as §1
[1] = 12 h, 1 µM, compound concentration 1 uM
[2] = 12 h, 10 µM, compound concentration 10 uM
[3] = 24 h, 1 µM, compound concentration 1 uM
[4] = 24 h, 10 µM, compound concentration 10 uM
[5] = 48 h, 1 µM, compound concentration 1 uM
[6] = 48 h, 10 µM, compound concentration 10 uM

Compound: COc1cc(OC)cc(-c2cc3cnc(N)nc3nc2NC(=O)NC(C)(C)C)c1
- Population Apoptotic (%) (Fibroblast; [1]): 28% and 48% and 41% and 34%
- Population Fragmented Nuclei (%) (Fibroblast; [1]): 10% and 16% and 6% and 8%
- Population Healthy Nuclei (%) (Fibroblast; [1]): 72% and 62% and 76% and 70%
- Population Hoechst High Intensity Objects (%) (Fibroblast; [1]): 0% and 11%
- Population Membrane Permeable-Phenotype (%) (Fibroblast; [1]): 7% and 6% and 5%
- Population Mitochondria Different-Phenotype (%) (Fibroblast; [1]): 2% and 0%
- Population Mitotic Cells (%) (Fibroblast; [1]): 71% and 51% and 58% and 65%
- Population Normal (%) (Fibroblast; [1]): 100% and 88%
- Population Pyknosed Nuclei (%) (Fibroblast; [1]): 17% and 20% and 16%
- Population Tubulin-Different-Phenotype (%) (Fibroblast; [1]): 18% and 11% and 9% and 8%
- Total Cell Count (Fibroblast; [1]): 258 and 266 and 187 and 224
- Population Apoptotic (%) (Fibroblast; [2]): 50% and 26% and 38% and 34%
- Population Fragmented Nuclei (%) (Fibroblast; [2]): 8% and 9% and 14% and 12%
- Population Healthy Nuclei (%) (Fibroblast; [2]): 60% and 67% and 71% and 66%
- Population Hoechst High Intensity Objects (%) (Fibroblast; [2]): 0%
- Population Membrane Permeable-Phenotype (%) (Fibroblast; [2]): 4% and 5%
- Population Mitochondria Different-Phenotype (%) (Fibroblast; [2]): 0% and 1%
- Population Mitotic Cells (%) (Fibroblast; [2]): 50% and 73% and 61% and 65%
- Population Normal (%) (Fibroblast; [2]): 100% and 99%
- Population Pyknosed Nuclei (%) (Fibroblast; [2]): 23% [middle of 4 runs]
- Total Cell Count (Fibroblast; [2]): 176 and 182 and 232 and 229
- Population Apoptotic (%) (Fibroblast; [3]): 54% and 53% and 55%
- Population Fragmented Nuclei (%) (Fibroblast; [3]): 8% and 21% and 10%
- Population Healthy Nuclei (%) (Fibroblast; [3]): 74% and 57% and 71% and 65%
- Population Hoechst High Intensity Objects (%) (Fibroblast; [3]): 0% and 13%
- Population Membrane Permeable-Phenotype (%) (Fibroblast; [3]): 4% and 6% and 5%
- Population Mitochondria Different-Phenotype (%) (Fibroblast; [3]): 0% and 1%
- Population Mitotic Cells (%) (Fibroblast; [3]): 45% and 46% and 44%
- Population Normal (%) (Fibroblast; [3]): 99% and 86% and 100%
- Population Pyknosed Nuclei (%) (Fibroblast; [3]): 17% and 21% and 24%
- Population Tubulin-Different-Phenotype (%) (Fibroblast; [3]): 12% [middle of 4 runs]
- Total Cell Count (Fibroblast; [3]): 260 and 192 and 201
- Population Apoptotic (%) (Fibroblast; [4]): 57% and 48% and 65% and 58%
- Population Fragmented Nuclei (%) (Fibroblast; [4]): 11% and 13% and 16% and 18%
- Population Healthy Nuclei (%) (Fibroblast; [4]): 63% and 67% and 70% and 66%
- Population Hoechst High Intensity Objects (%) (Fibroblast; [4]): 0%
- Population Membrane Permeable-Phenotype (%) (Fibroblast; [4]): 5% and 1% and 4%
- Population Mitochondria Different-Phenotype (%) (Fibroblast; [4]): 0% and 1%
- Population Mitotic Cells (%) (Fibroblast; [4]): 42% and 51% and 34% and 41%
- Population Normal (%) (Fibroblast; [4]): 100% and 99%
- Population Pyknosed Nuclei (%) (Fibroblast; [4]): 25% and 18% and 13% and 15%
- Total Cell Count (Fibroblast; [4]): 187 and 175 and 231 and 236
- Population Apoptotic (%) (Fibroblast; [5]): 70% and 65% and 60% and 68%
- Population Fragmented Nuclei (%) (Fibroblast; [5]): 10% and 18% and 12% and 15%
- Population Healthy Nuclei (%) (Fibroblast; [5]): 75% and 63% and 65%
- Population Hoechst High Intensity Objects (%) (Fibroblast; [5]): 0% and 18%
- Population Membrane Permeable-Phenotype (%) (Fibroblast; [5]): 2% and 10% and 8% and 6%
- Population Mitochondria Different-Phenotype (%) (Fibroblast; [5]): 0%
- Population Mitotic Cells (%) (Fibroblast; [5]): 29% and 34% and 40% and 31%
- Population Normal (%) (Fibroblast; [5]): 100% and 81%
- Population Pyknosed Nuclei (%) (Fibroblast; [5]): 13% and 17% and 12% and 19%
- Population Tubulin-Different-Phenotype (%) (Fibroblast; [5]): 7% and 10% and 9% and 6%
- Total Cell Count (Fibroblast; [5]): 266 and 238 and 205 and 226
- Population Apoptotic (%) (Fibroblast; [6]): 74% and 66% and 75% and 69%
- Population Fragmented Nuclei (%) (Fibroblast; [6]): 13% and 10% and 16% and 18%
- Population Healthy Nuclei (%) (Fibroblast; [6]): 65% and 67% and 71% and 69%
- Population Hoechst High Intensity Objects (%) (Fibroblast; [6]): 0%
- Population Membrane Permeable-Phenotype (%) (Fibroblast; [6]): 8% and 0% and 5% and 4%
- Population Mitochondria Different-Phenotype (%) (Fibroblast; [6]): 1% and 0%
- Population Mitotic Cells (%) (Fibroblast; [6]): 25% and 33% and 24% and 30%
- Population Normal (%) (Fibroblast; [6]): 100%
- Population Pyknosed Nuclei (%) (Fibroblast; [6]): 20% and 22% and 12%
- Total Cell Count (Fibroblast; [6]): 190 and 176 and 237 and 215
- Population Apoptotic (%) (HEK-293T; [1]): 61% and 63% and 50% and 43%
- Population Fragmented Nuclei (%) (HEK-293T; [1]): 7% and 3% and 2% and 4%
- Population Healthy Nuclei (%) (HEK-293T; [1]): 77% and 80% and 85% and 83%
- Population Hoechst High Intensity Objects (%) (HEK-293T; [1]): 9% and 11% and 10%
- Population Membrane Permeable-Phenotype (%) (HEK-293T; [1]): 6% and 2% and 3% and 1%
- Population Mitochondria Different-Phenotype (%) (HEK-293T; [1]): 15% and 13% and 18% and 20%
- Population Mitotic Cells (%) (HEK-293T; [1]): 38% and 36% and 50% and 56%
- Population Normal (%) (HEK-293T; [1]): 90% and 88% and 89%
- Population Pyknosed Nuclei (%) (HEK-293T; [1]): 15% and 16% and 11%
- Population Tubulin-Different-Phenotype (%) (HEK-293T; [1]): 55% and 48% and 54% and 53%
- Total Cell Count (HEK-293T; [1]): 713 and 595 and 582 and 616
- Population Apoptotic (%) (HEK-293T; [2]): 52% and 55% and 50% and 64%
- Population Fragmented Nuclei (%) (HEK-293T; [2]): 2% and 3% and 7% and 5%
- Population Healthy Nuclei (%) (HEK-293T; [2]): 82% and 86% and 79% and 81%
- Population Hoechst High Intensity Objects (%) (HEK-293T; [2]): 4% and 7% and 12% and 10%
- Population Membrane Permeable-Phenotype (%) (HEK-293T; [2]): 1% and 2%
- Population Mitochondria Different-Phenotype (%) (HEK-293T; [2]): 25% and 15% and 17% and 19%
- Population Mitotic Cells (%) (HEK-293T; [2]): 47% and 44% and 49% and 35%
- Population Normal (%) (HEK-293T; [2]): 95% and 92% and 87% and 89%
- Population Pyknosed Nuclei (%) (HEK-293T; [2]): 14% and 10% and 12%
- Population Tubulin-Different-Phenotype (%) (HEK-293T; [2]): 54% and 47% and 72% and 63%
- Total Cell Count (HEK-293T; [2]): 524 and 626 and 917 and 726
- Population Apoptotic (%) (HEK-293T; [3]): 46% and 54% and 51% and 53%
- Population Fragmented Nuclei (%) (HEK-293T; [3]): 10% and 7% and 8%
- Population Healthy Nuclei (%) (HEK-293T; [3]): 76% and 78% and 82% and 80%
- Population Hoechst High Intensity Objects (%) (HEK-293T; [3]): 10% and 8%
- Population Membrane Permeable-Phenotype (%) (HEK-293T; [3]): 3% and 1% and 2%
